Experimental data taken from ChEMBL document CHEMBL4480457, “Dihydrophenanthrenes from Juncus effusus as Inhibitors of OAT1 and OAT3” (J Nat Prod, 2019).

Experiments:
OAT1 (SLC22A6) = target: T1, OAT1 (SLC22A6) (Homo sapiens, UniProt Q4U2R8); assay: Inhibition of OAT1 (unknown origin) expressed in HEK293 cells assessed as reduction in 6-CF uptake at 50 uM measured after 5 mins by fluorescence assay relative to control; assay type: cell-based; conditions: HEK293 cells expressing OAT1, probe 6-CF
T1 sequence (Q4U2R8 whole entry): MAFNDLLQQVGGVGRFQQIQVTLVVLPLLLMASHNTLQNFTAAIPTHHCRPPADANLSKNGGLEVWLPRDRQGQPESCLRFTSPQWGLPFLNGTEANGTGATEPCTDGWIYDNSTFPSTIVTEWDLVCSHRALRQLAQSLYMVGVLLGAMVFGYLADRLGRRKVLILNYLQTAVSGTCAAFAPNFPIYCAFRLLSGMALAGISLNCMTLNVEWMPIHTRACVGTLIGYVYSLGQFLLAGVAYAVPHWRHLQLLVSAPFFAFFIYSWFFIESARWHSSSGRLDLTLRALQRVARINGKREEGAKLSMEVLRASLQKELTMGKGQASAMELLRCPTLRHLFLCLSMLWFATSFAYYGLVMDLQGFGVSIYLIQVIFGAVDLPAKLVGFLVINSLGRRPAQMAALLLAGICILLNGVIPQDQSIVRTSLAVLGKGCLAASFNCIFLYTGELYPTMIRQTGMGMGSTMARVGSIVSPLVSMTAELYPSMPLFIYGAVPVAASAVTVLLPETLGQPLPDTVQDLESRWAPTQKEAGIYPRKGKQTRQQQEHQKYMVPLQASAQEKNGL
Summary of the method: (§1)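 Transfected HEK293 cells stably expressing OAT1 or OAT3, maintained under hygromycin B selection, were seeded on poly-D-lysine plates and grown 24 h. Cells preincubated 5 min at 37 °C in Hepes uptake buffer (pH 7.2), then exposed 5 min to 4 μM 6-CF with compound at 50 μM. Ice-cold stop, PBS wash, Triton lysis. Fluorescence read at 485/528 nm, normalized to BCA protein, in triplicate.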

OAT3 = target: T2, OAT3 (Homo sapiens, UniProt Q8TCC7); assay: Inhibition of OAT3 (unknown origin) expressed in HEK293 cells assessed as reduction in 6-CF uptake at 50 uM measured after 5 mins by fluorescence assay relative to control; assay type: cell-based; conditions: HEK293 cells expressing OAT3, probe 6-CF; summary of the method: as §1
T2 sequence (Q8TCC7 whole entry): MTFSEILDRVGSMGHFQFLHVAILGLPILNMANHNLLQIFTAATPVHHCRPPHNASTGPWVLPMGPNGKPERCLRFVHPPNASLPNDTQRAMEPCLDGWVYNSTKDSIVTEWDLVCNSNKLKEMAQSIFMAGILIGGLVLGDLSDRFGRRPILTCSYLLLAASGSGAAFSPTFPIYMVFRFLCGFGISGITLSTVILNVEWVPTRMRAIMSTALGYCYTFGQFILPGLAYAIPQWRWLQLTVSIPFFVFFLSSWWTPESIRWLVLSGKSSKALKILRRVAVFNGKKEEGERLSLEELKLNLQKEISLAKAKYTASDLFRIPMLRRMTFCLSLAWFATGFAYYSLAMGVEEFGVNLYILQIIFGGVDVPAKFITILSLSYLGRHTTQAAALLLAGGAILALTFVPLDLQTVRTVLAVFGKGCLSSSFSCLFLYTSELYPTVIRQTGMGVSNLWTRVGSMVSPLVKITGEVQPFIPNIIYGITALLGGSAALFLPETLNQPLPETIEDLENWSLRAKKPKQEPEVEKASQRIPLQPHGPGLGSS

[1] = target: T3, Organic anion transporter 3 (Homo sapiens, UniProt Q8TCC7); assay: Inhibition of OAT3 (unknown origin) expressed in HEK293 cells assessed as reduction in 6-CF uptake measured after 5 mins by fluorescence assay; assay type: cell-based; conditions: for inhibition (INH): human, hek293, 5 min
T3 sequence (Q8TCC7 whole entry): T2 sequence (Q8TCC7 whole entry)
Summary of the method: (§2)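 Uptake of 4 μM 6-CF measured over 5 min in stable OAT1- or OAT3-HEK293 cells, in pH 7.2 Hepes buffer at 37 °C with serial dilutions of compound. Lysate fluorescence (485/528 nm) normalized to protein, triplicate. IC50 obtained by nonlinear regression, reported as mean ± SEM.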

[2] = target: T4, Solute carrier family 22 member 6 (Homo sapiens, UniProt Q4U2R8); assay: Inhibition of OAT1 (unknown origin) expressed in HEK293 cells assessed as reduction in 6-CF uptake measured after 5 mins by fluorescence assay; assay type: cell-based; conditions: for inhibition (INH): human, hek293, 5 min; summary of the method: as §2
T4 sequence (Q4U2R8 whole entry): T1 sequence (Q4U2R8 whole entry)

[3] = Toxicity in Wistar rat at 20 mg/kg, po administered via gavage; assay type: organism-based; conditions: in vivo
Summary of the method: (§3)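 Preliminary test in fasted rats: single oral gavage dose in 40% PEG-400, observed for toxic response.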

Rattus norvegicus [4] = assay: In vivo inhibition of OAT1 and OAT3 in Wistar rat assesed as increase in furosemide AUC (0 to t) at 20 mg/kg, po administered via gavage pretreated for 5 mins followed by furosemide addition and measured within 10 mins by HPLC analysis; assay type: functional; set-up: scale not given: the % may be the effect or the level left
Summary of the method: (§4)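 Rats (5 per group) fasted 12 h, then pretreated by oral gavage with test agent in 40% PEG-400 or vehicle. After 5 min, furosemide 10 mg/kg in saline given by tail vein injection. Orbital sinus blood taken at 2–120 min. Plasma extracted with MeCN containing warfarin internal standard. Furosemide quantified by C18 HPLC with UV detection at 280 nm. AUC0−t calculated.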

Rattus norvegicus [5] = assay: In vivo inhibition of OAT1 and OAT3 in Wistar rat assesed as increase in furosemide AUC (0 to t) at 10 mg/kg, po administered via gavage pretreated for 5 mins followed by furosemide addition and measured within 10 mins by HPLC analysis; assay type: functional; set-up: scale not given: the % may be the effect or the level left; conditions: in the assay text read “at 20 mg/kg” for “at 10 mg/kg”; summary of the method: as §4
Rattus norvegicus [6] = assay: In vivo inhibition of OAT1 and OAT3 in Wistar rat assesed as increase in furosemide AUC (0 to t) at 20 mg/kg, po administered via gavage pretreated for 5 mins followed by furosemide addition and measured within 30 mins by HPLC analysis; assay type: functional; set-up: scale not given: the % may be the effect or the level left; summary of the method: as §4
Rattus norvegicus [7] = assay: In vivo inhibition of OAT1 and OAT3 in Wistar rat assesed as increase in furosemide AUC (0 to t) at 10 mg/kg, po administered via gavage pretreated for 5 mins followed by furosemide addition and measured within 30 mins by HPLC analysis; assay type: functional; set-up: scale not given: the % may be the effect or the level left; conditions: in the assay text read “at 20 mg/kg” for “at 10 mg/kg”; summary of the method: as §4
Rattus norvegicus [8] = assay: In vivo inhibition of OAT1 and OAT3 in Wistar rat assesed as increase in furosemide AUC (0 to t) at 20 mg/kg, po administered via gavage pretreated for 5 mins followed by furosemide addition and measured within 90 mins by HPLC analysis; assay type: functional; set-up: scale not given: the % may be the effect or the level left; summary of the method: as §4
Rattus norvegicus [9] = assay: In vivo inhibition of OAT1 and OAT3 in Wistar rat assesed as increase in furosemide AUC (0 to t) at 10 mg/kg, po administered via gavage pretreated for 5 mins followed by furosemide addition and measured within 90 mins by HPLC analysis; assay type: functional; set-up: scale not given: the % may be the effect or the level left; summary of the method: as §4
[10] = Toxicity in Wistar rat at 10 mg/kg, po administered via gavage; assay type: organism-based; conditions: in vivo; summary of the method: as §3

| SMILES | inhibition at 5 min, 50 µM (OAT1 (SLC22A6)) [%] | inhibition at 5 min, 50 µM (OAT3) [%] | IC50 [1] [nM] | inhibition (INH) [1] | IC50 [2] [µM] | inhibition (INH) [2] | Activity [3] | Activity (Rattus norvegicus [4]) [%] | Activity (Rattus norvegicus [5]) [%] | Activity (Rattus norvegicus [6]) [%] | Activity (Rattus norvegicus [7]) [%] | Activity (Rattus norvegicus [8]) [%] | Activity (Rattus norvegicus [9]) [%] | Activity [10] |
| --- | --- | --- | --- | --- | --- | --- | --- | --- | --- | --- | --- | --- | --- | --- |
| C=Cc1c(C)c(O)cc2c1-c1ccc(O)c(C)c1CC2 | < 50 | > 50 | 6500 | Dose-dependent effect | – | – | – | – | – | – | – | – | – | – |
| C=Cc1c(C(=O)O)ccc2c1CCc1c-2ccc(O)c1C | > 50 | > 50 | 1100 | Dose-dependent effect | 18.3 | – | – | – | – | – | – | – | – | – |
| C=Cc1cc(C(=O)O)cc2c1-c1ccc(O)c(C)c1CC2 | > 50 | > 50 | 1100 | Dose-dependent effect | 4.4 | Dose-dependent effect | – | – | – | – | – | – | – | – |
| C=Cc1cc2c(cc1C(=O)O)CCc1c-2ccc(O)c1C | > 50 | > 50 | 1300 | Dose-dependent effect | 8.4 | Dose-dependent effect | Non-Toxic | 70 | 70 | 62 | 62 | 66 | 66 | – |
| C=Cc1cc(O)cc2c1-c1ccc(O)c(C)c1CC2 [EFFUSOL] | > 50 | > 50 | 22700 | – | 23.3 | – | – | – | – | – | – | – | – | – |
| CCCN(CCC)S(=O)(=O)c1ccc(C(=O)O)cc1 [PROBENECID] | – | – | – | – | – | – | – | – | – | – | – | – | – | Non-Toxic |

More lines, main results first:

| inhibition at 5 min, 50 µM (OAT1 (SLC22A6)) [%] | inhibition at 5 min, 50 µM (OAT3) [%] | IC50 [1] [nM] | inhibition (INH) [1] | IC50 [2] [µM] | inhibition (INH) [2] | SMILES | Activity [3] | Activity (Rattus norvegicus [4]) [%] | Activity (Rattus norvegicus [5]) [%] | Activity (Rattus norvegicus [6]) [%] | Activity (Rattus norvegicus [7]) [%] | Activity (Rattus norvegicus [8]) [%] | Activity (Rattus norvegicus [9]) [%] | Activity [10] |
| --- | --- | --- | --- | --- | --- | --- | --- | --- | --- | --- | --- | --- | --- | --- |
| > 50 | > 50 | 2300 | Dose-dependent effect | 3.5 | Dose-dependent effect | COc1cc(C(=O)c2ccc(O)c(OC)c2)ccc1O | – | – | – | – | – | – | – | – |
| < 50 | > 50 | 2800 | Dose-dependent effect | – | – | C=Cc1cc(C(=O)O)cc2c1CCc1c-2ccc(O)c1C | – | – | – | – | – | – | – | – |
| > 50 | > 50 | 8300 | Dose-dependent effect | 43.1 | – | COC(C)c1cc(O)cc2c1-c1ccc(O)c(C)c1CC2 (racemic) | – | – | – | – | – | – | – | – |
